Data published in ChEMBL document CHEMBL4385647, “Design, synthesis and biological evaluation of 3-hydroxyquinazoline-2,4(1H,3H)-diones as dual inhibitors of HIV-1 reverse transcriptase-associated RNase H and integrase” (Bioorg Med Chem, 2019).
Calls of active or inactive are those of the source. The rule behind the calls is not given here.

What was measured:
[1] = Inhibition of HIV reverse transcriptase RNase H activity; parameters: species or system Human immunodeficiency virus
Procedure, shortened: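 Wild-type HIV-1 BH10 RT (20-40 nM), expressed in E. coli, was incubated at 37°C in 50 mM Tris-HCl pH 8.0, 50 mM NaCl, 5 mM MgCl2 and 5% DMSO. Cleaved substrate was quantified over 0.2-100 μM compound against a DMSO-only control. IC50 was taken from dose-response curves.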

[2] = Apparent permeability in human Caco2 cells by LC analysis; assay type: ADME, cell-based; details: Caco-2
Procedure, shortened: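 Transport was measured across Caco-2 cell monolayers, with nadolol and metoprolol as controls. Papp (cm/s) was calculated as (dCr/dt)×Vr/(A×C0), where dCr/dt is the cumulative receiver-chamber concentration over time.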

[3] = biological target: Human immunodeficiency virus type 1 reverse transcriptase (Human immunodeficiency virus 1, UniProt Q72547); assay: Inhibition of HIV1 reverse transcriptase RNase H activity expressed in Escherichia coli using 32P-labeled template 31Trna RNA and DNA oligonucleotide 21P
[4] = tested on: Human immunodeficiency virus 1; assay: Antiviral activity against HIV1 3B infected in human MT4 cells incubated for 5 days by MTT assay; assay type: functional, organism-based; details: Human immunodeficiency virus 1, 3B, MT4, 120 h
Procedure, shortened: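 MT-4 cells resuspended at 6×10^5 cells/mL and infected with 100-300 CCID50 of HIV-1 IIIB or HIV-2 ROD. Serial five-fold compound dilutions were tested in triplicate wells. After 5 days, viability was measured by MTT reduction with absorbance read at 540 and 690 nm, using the median OD of two or three wells.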

[5] = Cytotoxicity in mock-infected human MT4 cells assessed as reduction in cell viability incubated for 5 days by MTT assay; assay type: cell-based
Procedure, shortened: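 Mock-infected MT-4 cells at 6×10^5 cells/mL were exposed to serial five-fold compound dilutions in triplicate wells in parallel with the infected series. After 5 days, viability was read by MTT at 540 and 690 nm from the median OD of two or three wells.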

[6] = biological target: T1, Human immunodeficiency virus type 1 integrase (Human immunodeficiency virus 1, UniProt Q7ZJM1); assay: Inhibition of strand transfer activity of HIV1 integrase expressed in Escherichia coli using DNA complexes containing 32P-labeled INT1ST and non-labeled INT2
[7] = biological target: T1, Human immunodeficiency virus type 1 integrase; assay: Inhibition of HIV integrase strand transfer activity
[8] = biological target: Human immunodeficiency virus type 1 integrase (Human immunodeficiency virus 1) (UniProt Q7ZJM1); assay: Inhibition of strand transfer activity of HIV1 integrase expressed in Escherichia coli at 10 uM using DNA complexes containing 32P-labeled INT1ST and non-labeled INT2
Procedure, shortened: (§1)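 Wild-type HIV-1 IN, expressed in E. coli, was assayed for strand transfer with DNA complexes of 32P-labeled INT1ST and unlabeled INT2 at 1% DMSO. Percent inhibition was measured at […].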

[9] = biological target: Human immunodeficiency virus type 1 integrase (Human immunodeficiency virus 1) (UniProt Q7ZJM1); assay: Inhibition of strand transfer activity of HIV1 integrase expressed in Escherichia coli at 0.1 to 10 uM using DNA complexes containing 32P-labeled INT1ST and non-labeled INT2; procedure, shortened: as §1

Chain of Human immunodeficiency virus type 1 integrase (Human immunodeficiency virus 1) (Q7ZJM1 as listed by the source): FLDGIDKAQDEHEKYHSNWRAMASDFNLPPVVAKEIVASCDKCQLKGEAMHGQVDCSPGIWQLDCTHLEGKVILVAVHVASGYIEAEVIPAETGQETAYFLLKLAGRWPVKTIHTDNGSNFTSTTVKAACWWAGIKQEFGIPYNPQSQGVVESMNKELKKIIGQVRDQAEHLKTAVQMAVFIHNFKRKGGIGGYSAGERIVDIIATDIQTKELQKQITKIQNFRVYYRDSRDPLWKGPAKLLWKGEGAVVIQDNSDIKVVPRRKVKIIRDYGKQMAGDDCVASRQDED
T1 sequence (Q7ZJM1 whole entry): as the sequence (Q7ZJM1 as listed by the source) above

Row | Compound | IC50 [3] | EC50 [4] | CC50 at 120 h [5] | also measured
1 | O=C1Cc2cc(Cc3ccc(-c4ccccc4)cc3)ccc2C(=O)N1O | – | – | – | IC50 [1]: 800 nM
2 | CCOC(=O)C(=O)CC(=O)/C=C/c1cccn1Cc1ccccc1Cl | – | – | – | IC50 [1]: 7300 nM
3 | COCCc1ccc(OCC(O)CNC(C)C)cc1 (stereo unspecified) [METOPROLOL] | – | – | – | Papp [2]: 14.7 ×10⁻⁶ cm/s
4 | NCc1ccc(-c2ccc(Cc3cc(=O)n(O)c4ncccc34)cc2)cc1 | – | – | – | IC50 [1]: 45 nM
5 | O=c1[nH]c2cc(NS(=O)(=O)c3cccc(C(F)(F)F)c3)ccc2c(=O)n1O | 5.33 µM | > 80.2 µM | 80.2 µM | –
6 | O=c1[nH]c2ccc(NS(=O)(=O)c3ccc4ccccc4c3)cc2c(=O)n1O | 0.41 µM | > 208 µM | 208 µM | Papp [2]: < 0.19 ×10⁻⁶ cm/s; IC50 [6]: 850 nM
7 | COc1ccc(Cc2nc(O)c(O)c(C(=O)O)n2)cc1Br | – | – | – | IC50 [1]: 1400 nM
8 | Cc1nnc(C(=O)NC(C)(C)c2nc(C(=O)NCc3ccc(F)cc3)c(O)c(=O)n2C)o1 | – | 0.015 µM | 6.51 µM | –
9 | O=C(NCc1c(F)cc(F)cc1F)c1cn2c(c(O)c1=O)C(=O)N1[C@H]3CC[C@H](C3)O[C@@H]1C2 [BICTEGRAVIR] | – | – | – | IC50 [7]: 7.5 nM
10 | CC(C)(C)NCC(O)COc1cccc2c1CC(O)C(O)C2 (stereo unspecified) [NADOLOL] | – | – | – | Papp [2]: 0.09 ×10⁻⁶ cm/s
11 | Cc1cc(C)c(S(=O)(=O)Nc2ccc3c(=O)n(O)c(=O)[nH]c3c2)c(C)c1 | 3.24 µM | > 154 µM | 154 µM | –
12 | O=c1[nH]c2ccc(NS(=O)(=O)c3cccc(C(F)(F)F)c3)cc2c(=O)n1O | 2 µM | > 176 µM | 176 µM | –
13 | O=c1[nH]c2ccc(NS(=O)(=O)c3ccc(F)cc3)cc2c(=O)n1O | 2.25 µM | > 199 µM | 199 µM | –
14 | NS(=O)(=O)c1ccc(-c2ccc(Cn3cc(O)c(=O)c(C(=O)O)c3)cc2)cc1 | – | – | – | IC50 [1]: 650 nM
15 | CC(C)c1ccc(O)c(=O)c(O)c1 [BETA-THUJAPLICINOL] | 1.98 µM | > 2.83 µM | 2.83 µM | IC50 [1]: 3800 nM

Second part, led by results:

Row | IC50 [3] | Compound | EC50 [4] | CC50 at 120 h [5] | also measured
16 | 3.73 µM | O=C(Nc1ccc2c(=O)n(O)c(=O)[nH]c2c1)c1ccc(F)cc1 | > 43 µM | 43 µM | –
17 | 11.7 µM | O=c1[nH]c2cc(NS(=O)(=O)c3ccc(-c4ccccc4)cc3)ccc2c(=O)n1O | > 305 µM | > 305 µM | –
18 | 1.19 µM | O=c1[nH]c2ccc(NS(=O)(=O)c3ccccc3)cc2c(=O)n1O | > 213 µM | 213 µM | –
19 | 4.1 µM | Cc1cccc(S(=O)(=O)Nc2ccc3c(=O)n(O)c(=O)[nH]c3c2)c1 | > 310 µM | 310 µM | –
20 | 6.09 µM | O=C(Nc1ccc2c(=O)n(O)c(=O)[nH]c2c1)c1ccc(C(F)(F)F)cc1 | > 316 µM | 316 µM | –
21 | 5.88 µM | CC(C)(C)c1ccc(S(=O)(=O)Nc2ccc3c(=O)n(O)c(=O)[nH]c3c2)cc1 | > 307 µM | 307 µM | inhibition [8]: 50 to 60%; inhibition [9]: Active
22 | 20.1 µM | O=c1[nH]c2cc(NS(=O)(=O)c3ccc4ccccc4c3)ccc2c(=O)n1O | > 220 µM | 220 µM | inhibition [8]: 50 to 60%; inhibition [9]: Active
23 | 5.68 µM | O=c1[nH]c2cc(NS(=O)(=O)c3ccc(F)cc3)ccc2c(=O)n1O | > 356 µM | > 356 µM | –
24 | 3.73 µM | O=C(Nc1ccc2c(=O)n(O)c(=O)[nH]c2c1)c1cccc(F)c1 | > 39.8 µM | 39.8 µM | –
25 | 2.52 µM | O=C(Nc1ccc2c(=O)n(O)c(=O)[nH]c2c1)c1ccccc1 | > 36.6 µM | 36.6 µM | –
26 | 2.74 µM | Cc1ccc(C(=O)Nc2ccc3c(=O)n(O)c(=O)[nH]c3c2)cc1 | > 10.9 µM | 10.9 µM | –
27 | 4.29 µM | O=C(Nc1ccc2[nH]c(=O)n(O)c(=O)c2c1)c1ccccc1F | > 168 µM | 168 µM | –
